Test results: ChEMBL document CHEMBL3526035, “Role of the intestinal peptide transporter PEPT1 in oseltamivir absorption: in vitro and in vivo studies” (Drug Metab Dispos, 2012); call rule not given here
Where a SMILES comes first, the peptide text is derived from it. [ ]: non-standard residue; d: D form. Sar = CNCC(=O)O

Assays:
[1] = biological target: T1, Solute carrier family 15 member 1 (Homo sapiens, UniProt P46059); assay: Drug uptake in CHOK1 cells expressing human PEPT1 at 2 uM after 10 mins measured per mg protein by HPLC coupled with radiodetection analysis; assay type: ADME, cell-based; settings: cho-k1, 10 min
T1 sequence (P46059 whole entry): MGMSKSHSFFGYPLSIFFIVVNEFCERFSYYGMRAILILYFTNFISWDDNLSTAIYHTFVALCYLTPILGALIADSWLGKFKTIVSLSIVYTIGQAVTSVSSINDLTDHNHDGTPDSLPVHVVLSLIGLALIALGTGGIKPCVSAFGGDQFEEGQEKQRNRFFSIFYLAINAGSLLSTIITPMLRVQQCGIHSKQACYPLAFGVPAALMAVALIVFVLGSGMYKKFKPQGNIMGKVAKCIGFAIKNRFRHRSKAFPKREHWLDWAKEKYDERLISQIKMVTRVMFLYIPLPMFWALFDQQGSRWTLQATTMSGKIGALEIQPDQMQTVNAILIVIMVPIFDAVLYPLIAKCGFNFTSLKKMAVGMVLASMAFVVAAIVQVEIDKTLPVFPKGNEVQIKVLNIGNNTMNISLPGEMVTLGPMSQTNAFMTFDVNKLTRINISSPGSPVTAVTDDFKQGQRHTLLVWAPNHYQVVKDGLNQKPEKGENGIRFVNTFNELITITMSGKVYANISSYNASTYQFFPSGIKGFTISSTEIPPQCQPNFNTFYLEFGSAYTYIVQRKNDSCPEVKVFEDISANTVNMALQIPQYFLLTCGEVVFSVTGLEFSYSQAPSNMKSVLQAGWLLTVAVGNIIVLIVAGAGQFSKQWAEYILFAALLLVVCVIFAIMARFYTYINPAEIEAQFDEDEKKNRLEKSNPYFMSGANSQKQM
Procedure, shortened: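 Transporter functionality check: 2 µM [3H]Gly-Sar was incubated for 10 min at 37°C, pH 6, in KH/MES buffer with CHO-PEPT1 versus CHO-K1 cells. Intracellular radioactivity in Triton X-100 lysates was expressed as pmol/mg protein (BCA). Six independent experiments, triplicate wells.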

[2] = biological target: T1, Solute carrier family 15 member 1; assay: Drug uptake in CHOK1 cells expressing human PEPT1 by HPLC coupled with radiodetection analysis; assay type: ADME, cell-based; settings: cho-k1, TDE = time-dependent effect
Procedure, shortened: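 Accumulation of [14C]oseltamivir or its carboxylate in CHO-PEPT1 versus CHO-K1 cells. Conditions varied: KH buffer (with MES) or Hanks' balanced salt solution, pH 5 or 6 readjusted after substrate addition, 30 s to 15 min at 37°C. Uptake was quenched with ice-cold PBS-BSA, followed by Triton X-100 lysis, scintillation counting, and BCA protein normalization. HPLC-radiodetection checked ester stability.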

[3] = Drug uptake in CHOK1 cells at 2 uM after 10 mins measured per mg protein by HPLC coupled with radiodetection analysis; assay type: ADME, cell-based, Cricetulus griseus; settings: chinese hamster, cho-k1, 10 min
Procedure, shortened: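 CHO-K1 cells given 2 μM [3H]Gly-Sar in KH buffer at pH 6 for 10 min at 37°C. Ice-cold PBS-BSA quench, then washes and Triton lysis. Scintillation counts expressed as pmol/mg protein (BCA). n=6 experiments.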

[4] = Drug uptake in CHOK1 cells at 2 uM at pH 4 to 8 after 10 mins by HPLC coupled with radiodetection analysis; assay type: ADME, cell-based, Cricetulus griseus; settings: chinese hamster, cho-k1, pH 4, 10 min
Procedure, shortened: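 [3H]Gly-Sar at 2 μM in KH buffer over pH 4-8, incubated with CHO-K1 cells for 10 min at 37°C. Accumulated radioactivity in cell lysates counted and normalised to protein. Three independent experiments.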

Compound: CN(CC(=O)O)C(=O)CN [GLYCYLSARCOSINE] (H-Gly-[Sar]-OH)
- Drug uptake [1]: 182 pmol
- Drug uptake [2]: tde
- Drug uptake [3]: 1.1 pmol
- Drug uptake [4]: Active
